From ChEMBL document CHEMBL1130090, “Antitumor agents. 174. 2',3',4',5,6,7-Substituted 2-phenyl-1,8-naphthyridin-4-ones: their synthesis, cytotoxicity, and inhibition of tubulin polymerization” (J Med Chem, 1997)

How the values were obtained:
Format in all cases: functional
Tubulin beta chain = Tubulin beta chain (Bos taurus, UniProt Q6B856); assay: Inhibition of bovine tubulin polymerization
PC-3 = assay: Concentration which reduced cell growth to 50 % of level against PC-3 prostate cancer line; conditions: Homo sapiens
SK-MEL-5 = assay: Concentration which reduced cell growth to 50 % of level against SK-MEL-5 melanoma cell line; conditions: Homo sapiens
MDA-N = assay: Concentration which reduced cell growth to 50 % of level against MDA-N breast cancer line; conditions: Homo sapiens
U-251 = assay: Concentration which reduced cell growth to 50 % of U251 cancer line; conditions: Homo sapiens
SF-295 = assay: Concentration which reduced cell growth to 50 % of level against SF-295 CNS cancer line; conditions: Homo sapiens
MDA-MB-435 = assay: Concentration which reduced cell growth to 50 % of level against MDA-MB-435 breast cancer line; conditions: Homo sapiens
Tumor Cell line = assay: Cytotoxic effect in human tumor cell lines, tested by the National Cancer Institute; conditions: read-out: Average LogGI50 (converted)
OVCAR-3 = assay: Concentration which reduced cell growth to 50 % of level against OVCAR-3 ovarian cancer line; conditions: Homo sapiens
HL-60 = assay: Concentration which reduced cell growth to 50 % of level against HL-60 (TB) leukemia cell line; conditions: Homo sapiens
786-0 = assay: Concentration which reduced cell growth to 50 % of level against 786-0 renal cancer line; conditions: Homo sapiens
HCT-116 = assay: Concentration which reduced cell growth to 50 % of level against HCT116 colon cancer cell line; conditions: Homo sapiens
NCI-H460 = assay: Concentration which reduced cell growth to 50 % of level against NCI-H460 non -small-cell lung cancer cell line; conditions: Homo sapiens
[1] = molecular target: Tubulin alpha chain (Sus scrofa) (UniProt P02550); assay: Inhibition of colchicine binding and evaluated only when polymerization IC50 <=1 uM
In short: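 Electrophoretically homogeneous bovine brain tubulin (1.0 µM) incubated 20 min at 37 °C with 5.0 µM [3H]colchicine and 5.0 µM inhibitor in 1.0 M monosodium glutamate (pH 6.6), 1 mM MgCl2, 0.1 mM GTP, 5% (v/v) DMSO. Mixtures filtered through two stacked DEAE-cellulose filters and washed with water. Bound radioactivity counted by liquid scintillation.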

Chain of Tubulin beta chain (Q6B856 whole entry): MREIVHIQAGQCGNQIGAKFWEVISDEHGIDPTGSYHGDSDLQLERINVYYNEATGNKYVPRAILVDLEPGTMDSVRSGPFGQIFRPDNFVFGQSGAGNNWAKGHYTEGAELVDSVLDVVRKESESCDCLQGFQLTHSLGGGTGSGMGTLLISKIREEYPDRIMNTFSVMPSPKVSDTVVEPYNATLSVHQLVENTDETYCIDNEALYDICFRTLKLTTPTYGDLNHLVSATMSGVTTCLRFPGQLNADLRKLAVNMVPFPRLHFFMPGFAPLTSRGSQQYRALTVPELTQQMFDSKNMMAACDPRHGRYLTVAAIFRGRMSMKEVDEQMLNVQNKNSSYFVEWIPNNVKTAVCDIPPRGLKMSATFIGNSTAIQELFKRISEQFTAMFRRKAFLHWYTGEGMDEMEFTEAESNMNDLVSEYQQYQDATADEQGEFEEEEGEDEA
Chain of Tubulin alpha chain (Sus scrofa) (P02550 whole entry, looked up): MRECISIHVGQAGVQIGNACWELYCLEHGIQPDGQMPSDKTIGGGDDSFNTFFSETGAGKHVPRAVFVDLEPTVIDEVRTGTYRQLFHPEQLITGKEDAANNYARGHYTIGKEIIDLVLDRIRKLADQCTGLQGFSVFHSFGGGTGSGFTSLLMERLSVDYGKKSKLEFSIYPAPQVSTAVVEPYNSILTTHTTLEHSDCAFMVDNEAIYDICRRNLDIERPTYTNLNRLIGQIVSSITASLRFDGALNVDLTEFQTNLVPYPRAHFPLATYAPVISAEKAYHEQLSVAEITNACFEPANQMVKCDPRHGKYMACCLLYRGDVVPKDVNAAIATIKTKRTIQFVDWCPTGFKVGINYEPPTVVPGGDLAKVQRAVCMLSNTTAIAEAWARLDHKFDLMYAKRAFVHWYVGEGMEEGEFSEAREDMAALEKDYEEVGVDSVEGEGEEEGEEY

Row | SMILES | IC50 (Tubulin beta chain) [µM] | GI50 (PC-3) [µM] | GI50 (SK-MEL-5) [µM] | GI50 (MDA-N) [µM] | GI50 (U-251) [µM] | GI50 (SF-295) [µM] | GI50 (MDA-MB-435) [µM] | GI50 (Tumor Cell line) [µM] | GI50 (OVCAR-3) [µM] | GI50 (HL-60) [µM] | GI50 (786-0) [µM] | GI50 (HCT-116) [µM] | GI50 (NCI-H460) [µM] | inhibition [1] [%]
1 | Cc1ccc(-c2cc(O)c3cc(C)cnc3n2)cc1 | 2.4 | – | – | – | – | – | – | – | – | – | – | – | – | –
2 | COc1cccc(-c2cc(O)c3cc(Br)cnc3n2)c1 | 1.5 | – | – | – | – | – | – | – | – | – | – | – | – | –
3 | COc1ccccc1-c1cc(O)c2cccnc2n1 | > 40 | 29.5 | 31.6 | 20 | 67.6 | 23.4 | 39.8 | 40.7 | 47.9 | 38.9 | 36.3 | 27.5 | 38.9 | –
4 | COc1ccccc1-c1cc(O)c2cc(C)cnc2n1 | 18 | 26.9 | 20.4 | 4.47 | 27.5 | 30.9 | 3.02 | 31.6 | 19.5 | 9.55 | 41.7 | 42.7 | 32.4 | –
5 | Cc1ccc2c(O)cc(-c3ccc(F)cc3)nc2n1 | > 40 | 20.9 | 31.6 | 11.7 | 37.2 | 37.2 | 5.89 | 32.4 | 32.4 | 14.8 | 41.7 | 33.9 | 33.9 | –
6 | COc1ccc(-c2cc(O)c3cccnc3n2)cc1 | > 40 | 31.6 | 34.7 | 20.9 | 53.7 | 64.6 | 20 | 38 | 30.2 | 12.9 | 56.2 | 17.8 | 26.3 | –
7 | Cc1ccnc2nc(-c3ccc(Cl)cc3)cc(O)c12 | 4.8 | 2.88 | 3.47 | 1.32 | 4.57 | 5.37 | 0.759 | 5.13 | 3.16 | 1.78 | 3.98 | 3.72 | 3.72 | –
8 | COc1cccc(-c2cc(O)c3cc(C)cnc3n2)c1 | 0.8 | 0.0427 | 0.0257 | < 0.01 | 0.0447 | 0.0372 | < 0.01 | 0.0955 | 0.0417 | 0.0191 | 0.0372 | 0.0224 | 0.0437 | 31
9 | COc1ccc(/C=C\c2cc(OC)c(OC)c(OC)c2)cc1O [COMBRETASTATIN A4] | – | – | – | – | – | – | – | 0.00661 | – | – | – | – | – | –
10 | COc1cccc(-c2cc(O)c3cc(Cl)cnc3n2)c1 | 0.73 | 0.138 | 0.126 | 0.0316 | 0.2 | 0.0603 | 0.0324 | 0.0977 | 0.49 | 0.0269 | 0.427 | 0.12 | 0.0631 | 35
11 | COc1cccc(-c2cc(O)c3c(C)ccnc3n2)c1 | 0.62 | 0.0263 | 0.0224 | < 0.01 | 0.0589 | 0.0288 | < 0.01 | 0.0589 | 0.0257 | 0.0129 | 0.0513 | 0.0447 | 0.0479 | 28
12 | COc1cc([C@@H]2c3cc4c(cc3[C@H](O)[C@H]3COC(=O)[C@H]23)OCO4)cc(OC)c1OC [PODOFILOX] | – | – | – | – | – | – | – | 0.0288 | – | – | – | – | – | 76
13 | Cc1cnc2nc(-c3ccc(Cl)cc3)cc(O)c2c1 | 2 | 1.15 | 2.19 | 0.562 | 3.02 | 2.4 | 0.603 | 3.72 | 2.24 | 2.24 | 6.31 | 2.82 | 3.89 | –
14 | COc1cccc(-c2cc(O)c3ccccc3n2)c1 | – | – | – | – | 9.55 | – | – | 6.17 | – | 2.09 | 5.13 | – | 3.98 | –
15 | Cc1ccc2c(O)cc(-c3ccc(Cl)cc3)nc2n1 | 11 | 1.66 | 4.37 | 1 | 4.79 | 4.57 | 0.912 | 4.9 | 2.57 | 2.95 | 6.31 | 3.31 | 4.47 | –
16 | COc1ccc(-c2cc(O)c3ccc(C)nc3n2)cc1 | > 40 | > 100 | 47.9 | 55 | > 100 | 89.1 | 42.7 | 91.2 | > 100 | > 100 | > 100 | > 100 | > 100 | –

Row | SMILES | IC50 (Tubulin beta chain) [µM] | GI50 (PC-3) [µM] | GI50 (SK-MEL-5) [µM] | GI50 (MDA-N) [µM] | GI50 (U-251) [µM] | GI50 (SF-295) [µM] | GI50 (MDA-MB-435) [µM] | GI50 (Tumor Cell line) [µM] | GI50 (OVCAR-3) [µM] | GI50 (HL-60) [µM] | GI50 (786-0) [µM] | GI50 (HCT-116) [µM] | GI50 (NCI-H460) [µM] | inhibition [1] [%]
17 | COc1cccc(-c2cc(O)c3cccnc3n2)c1 | 0.96 | 0.0933 | 0.0537 | < 0.01 | 0.055 | 0.0525 | < 0.01 | 0.135 | 0.055 | 0.0162 | 0.0617 | 0.0363 | 0.0912 | 27
18 | Oc1cc(-c2ccc(F)cc2)nc2ncccc12 | > 40 | 45.7 | 30.2 | 14.1 | 47.9 | 50.1 | 12 | 45.7 | 45.7 | 12.9 | 44.7 | 42.7 | 34.7 | –
19 | COc1ccccc1-c1cc(O)c2c(C)cc(C)nc2n1 | > 40 | 47.9 | 33.9 | 33.1 | > 100 | 53.7 | 32.4 | 57.5 | 64.6 | 30.2 | > 100 | 74.1 | 70.8 | –
20 | Cc1cc(C)c2c(O)cc(-c3ccc(F)cc3)nc2n1 | > 40 | 30.2 | 26.3 | 25.1 | 95.5 | 50.1 | 18.6 | 40.7 | 43.7 | 15.5 | 79.4 | 50.1 | 51.3 | –
21 | Cc1ccc(-c2cc(O)c3c(C)ccnc3n2)cc1 | 2.9 | – | – | – | – | – | – | – | – | – | – | – | – | –
22 | COc1ccc(-c2cc(O)c3c(C)ccnc3n2)cc1 | 8.8 | 18.2 | 3.89 | 2.09 | 6.31 | 19.5 | 2.4 | 12.9 | 13.8 | 4.37 | 25.1 | 6.46 | 6.17 | –
23 | Oc1cc(-c2ccc(Cl)cc2)nc2ncccc12 | 22 | 47.9 | 28.8 | 8.32 | 39.8 | 40.7 | 5.89 | 38.9 | 23.4 | 16.6 | 33.9 | 32.4 | 38 | –
24 | COc1ccccc1-c1cc(O)c2ccc(C)nc2n1 | > 40 | > 100 | 51.3 | 20 | > 100 | > 100 | 21.9 | 79.4 | > 100 | 74.1 | > 100 | 38 | 97.7 | –
25 | Cc1ccc(-c2cc(O)c3ccc(C)nc3n2)cc1 | 4.9 | – | – | – | – | – | – | – | – | – | – | – | – | –
26 | COc1cccc(-c2cc(O)c3ccc(C)nc3n2)c1 | 0.75 | – | – | – | – | – | – | – | – | – | – | – | – | –
27 | COc1cc2c(c(OC)c1OC)-c1ccc(OC)c(=O)cc1[C@@H](NC(C)=O)CC2 [COLCHICINE] | – | – | – | – | – | – | – | 0.0575 | – | – | – | – | – | –
28 | COc1cccc(-c2cc(=O)c3ccc(C)nc3[nH]2)c1 | – | 0.0331 | 0.0339 | 0.011 | 0.0537 | 0.0302 | < 0.01 | 0.0575 | 0.0224 | 0.0182 | 0.0537 | 0.0468 | 0.0437 | 29
29 | Cc1ccc(-c2cc(O)c3c(C)cc(C)nc3n2)cc1 | 9.8 | – | – | – | – | – | – | – | – | – | – | – | – | –
30 | Cc1cnc2nc(-c3ccc(F)cc3)cc(O)c2c1 | 20 | 25.7 | 21.9 | 3.02 | 25.1 | 29.5 | 2.63 | 26.3 | 22.4 | 2.4 | 32.4 | 24 | 33.9 | –
31 | Oc1cc(-c2ccc(F)cc2)nc2ncc(Cl)cc12 | 16 | 21.9 | 6.61 | 2.95 | 29.5 | 21.4 | 2.57 | 21.9 | 17.4 | 3.89 | 32.4 | 17 | 30.2 | –
